Experimental findings from the RNAGym collection of RNA variant scans (doi:10.1126/science.aae0568) are described below.

Variants at the floor of the assay were thinned out.

B1: tRNA (parent)
chain: GUUCCGUUGGCGUAAUGGUAACGCGUCUCCCUCCUAAGGAGAAGACUGCGGGUUCGAGUCCCGUACGGAACG

This data set covers variants of B1. The data set can be described thus: yeast fitness relative to wild type (ratio to wild type); higher = fitter; tRNA-Arg(CCU), competitive growth, 37 C, YPD. An outline of the steps: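 A pool of Saccharomyces cerevisiae strains, each with a tRNA-Arg(CCU) gene variant at the native genomic locus, was competed in YPD at 37°C for 24 hours across six parallel replicates. The variants had been chemically synthesised at a 3% per-site mutation rate over 69 sites, and gene amplicons before and after competition were read by 100-nucleotide paired-end sequencing. Darwinian fitness relative to wild type rested on changes in genotype frequencies. Genotypes required ≥ 100 starting reads, and estimates < 0.5 were set to 0.5.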
Regarding C5G A14U U16C G18C U32A, the yeast fitness is 0.556.
As for C5A G6C C11G C22U C46U G56A, the yeast fitness is not above 0.5.
In the case of C5A G23A C24U U47A it was not above 0.5; in that of C5A G17C C30A A65C, not above 0.5.
In the case of C5A U54C A70U, the yeast fitness worked out at 0.532.
Regarding C5A U8C G52A G58C, the yeast fitness is not above 0.5.
In the case of C5A G25A it was 1.03; in that of C5A G25C, 0.86; in that of C5A U8C C11U G18A C31A A37U G67C, not above 0.5.
With C5A C31U G68A, the yeast fitness was found to be 0.639.
In the case of C5A G39C G63A, the yeast fitness was not above 0.5.
As for C5G A14G A65U, the yeast fitness turned out to be 0.538.
On to C5A U32C A65C, for which the yeast fitness is 0.68.
With C5A G17C U28C, the yeast fitness was not above 0.5.
As for C5A C60G G67A, the yeast fitness is not above 0.5.
C5A U19C U26G A36C: the yeast fitness is 0.571.
On to C5A G17C G18C C61G, for which the yeast fitness was not above 0.5.
As for C5A U54C, the yeast fitness amounted to 0.722.
In the case of C5G A15C U28A G41C U64G it was not above 0.5; in that of C5G A14C, 0.625.
Take C5G A14U: the yeast fitness is 0.607.
On to C5A U26A C33A A43C G56C, for which the yeast fitness was found to be 0.597.
Turning to C5A U13C C29U C66U, the yeast fitness was 0.549.
The result for C5A G63C reads 0.761.
As for C5A G68A, the yeast fitness came out at 0.82.
The result for C5A G68C reads 0.802.
C5A C31U G51C: the yeast fitness was 0.807.
The result for C5G A14G C24G A40U G48C C60U A69C reads 0.601.
Regarding C5A U53A, the yeast fitness turned out to be 0.722.
On to C5A C60U C66U, for which the yeast fitness was not above 0.5.
In the case of C5A G18A C30U G48C, the yeast fitness is not above 0.5.
On to C5A U16A A45U, for which the yeast fitness turned out to be 0.593.
Take C5A U26A C31A C49U: the yeast fitness is not above 0.5.
In the case of C5A U28C C30U A36C A42G it was not above 0.5; in that of C5A G18A G25A C31U C61U, 0.562.
Take C5A C62G: the yeast fitness was determined as 0.778.
In the case of C5A C62A it was 0.743; in that of C5A C34A, 0.606; in that of C5A C34G, 0.589.
As to C5A G12A C29A G68C, the yeast fitness was determined as 0.689.
For the variant C5A C31U G58C U64C A70G, the yeast fitness was found to be 0.576.
For C5A G25C A57C G67A A69U, the yeast fitness was found to be 0.525.
As to C5A U13C C29U, the yeast fitness is not above 0.5.
Turning to C5G A14G C27G, the yeast fitness was not above 0.5.
With C5A G25C C30U, the yeast fitness came to 0.576.
With C5A G6C A37G G52A C55G, the yeast fitness was not above 0.5.
As to C5A U35C A57C, the yeast fitness is not above 0.5.
In the case of C5A U7C C22G C24U A37C G51C C55U U59G, the yeast fitness is not above 0.5.
In the case of C5G A14U U28C C46G C61U it was not above 0.5.
As to C5A U19A G38C U53C C61G G67A A69C, the yeast fitness was not above 0.5.
The result for C5A U8C U13C A40G reads 0.522; that for C5A G17A G67C, 0.662; that for C5A C55A G56C, not above 0.5.
Turning to C5A G39A C49U G56C, the yeast fitness is not above 0.5.
With C5A U7C U19C, the yeast fitness was not above 0.5.
Turning to C5G A14U U16C G18A A21U A42G G68A, the yeast fitness is not above 0.5.
Take C5A G17A C24U A36C: the yeast fitness worked out at 0.538.
For C5A G12A U35A A42G A65U, the yeast fitness is not above 0.5.
As for C5A C33G A42C, the yeast fitness was not above 0.5.
Consider C5A G12A U35G A69C, for which the yeast fitness was not above 0.5.
For C5A C31G A42G, the yeast fitness is not above 0.5.
In the case of C5A C34A G68C, the yeast fitness was not above 0.5.
Turning to C5A G17C A57U, the yeast fitness was not above 0.5.
In the case of C5G A14C G18A C49U it was not above 0.5.
As for C5A G17C C27U A57C, the yeast fitness is not above 0.5.
The result for C5A G17A G18A G25A C55A reads 0.552; that for C5A G12A C33G A57U, not above 0.5; that for C5A G18A G25A C31U, not above 0.5.
As for C5A U8C G38A C62G, the yeast fitness was 0.643.
Regarding C5A U7C C62U, the yeast fitness is not above 0.5.
The result for C5A U7C C34A G41C C60U A70U reads not above 0.5.
Consider C5A C34U C61G, for which the yeast fitness is not above 0.5.
As to C5A C66U, the yeast fitness worked out at 0.857.
Consider C5A C66A, for which the yeast fitness is 0.679.
For C5A G12A U35A A42G A65C C66A, the yeast fitness came to 0.6.
For C5A U32G C49G, the yeast fitness is not above 0.5.
Consider C5A G18A C61G U64C, for which the yeast fitness is not above 0.5.
Take C5A G6C G68U: the yeast fitness was not above 0.5.
Turning to C5A C34A A43C A45C C46U, the yeast fitness came out at 0.593.
C5A U35A: the yeast fitness came out at 0.73.
Take C5A U35G: the yeast fitness turned out to be 0.636.
As to C5A C34A A40U A43G C62U, the yeast fitness was not above 0.5.
As for C5A G9C A21U A69C, the yeast fitness was not above 0.5.
Consider C5A C62U C66G, for which the yeast fitness was not above 0.5.
The result for C5A U8A U16G A20U A36G A57G G68A reads not above 0.5; that for C5A U8C A21G A45C G56C, 0.554.
For C5A G9C A42C C49G G68A, the yeast fitness is not above 0.5.
As to C5A C33U G56A, the yeast fitness was not above 0.5.
Turning to C5A U13G C24G C31A, the yeast fitness turned out to be 0.514.
In the case of C5A G17C G18C it was 0.579; in that of C5G, 0.992; in that of C5A U28G A65U, not above 0.5.
C5A C49U A65C: the yeast fitness amounted to 0.614.
Turning to C5A G50A, the yeast fitness came to 0.87.
Regarding C5A C34U A36C A40C, the yeast fitness is not above 0.5.
As for C5A G50A U53C C62A A69U, the yeast fitness was not above 0.5.
Consider C5A C61U, for which the yeast fitness came out at 0.966.
As to C5A C31U C55U, the yeast fitness stood at 0.6.
Consider C5A C33G A40G, for which the yeast fitness is 0.521.
Take C5A G17C G44A C61U: the yeast fitness was not above 0.5.
On to C5A U19A C62A A69U, for which the yeast fitness is not above 0.5.
The result for C5A G63A C66U reads 0.651; that for C5G A14U C49U C61U, not above 0.5.
Take C5A U32C C60U C61G: the yeast fitness is not above 0.5.
On to C5G A14G G17A A20G U32C G56C C60G, for which the yeast fitness was not above 0.5.
On to C5A G44C G48A G51A, for which the yeast fitness came out at 0.609.
In the case of C5A C33U U53C it was not above 0.5; in that of C5A U19A, 0.843; in that of C5G A14C C29U C33G A65C, not above 0.5.
Consider C5A C33G C34A A40C, for which the yeast fitness was found to be 0.567.
Consider C5A G10A C49A, for which the yeast fitness is not above 0.5.
As for C5A U35G G41A G56A A70C, the yeast fitness is 0.543.
The result for C5A G10A G39A U53G reads not above 0.5.
With C5A U32A A36C A70G, the yeast fitness is not above 0.5.
On to C5G A14C U16A C30U G38C G41C C66U, for which the yeast fitness is not above 0.5.
With C5A G17C A57G C66U, the yeast fitness is not above 0.5.
Turning to C5A U19A C30G, the yeast fitness amounted to 0.594.
For C5A G23C G48C C61A, the yeast fitness is not above 0.5.
Turning to C5G A14U G25A G48C C61A, the yeast fitness was 0.528.
With C5A C46A A69U, the yeast fitness was found to be 0.738.
For the variant C5A U35C G44A G48C C55G A69U, the yeast fitness stood at 0.56.
Consider C5A C46A G56C A70G, for which the yeast fitness was not above 0.5.
Regarding C5A G9A C29U, the yeast fitness came to 0.547.
On to C5A U53C C62U, for which the yeast fitness is not above 0.5.
Regarding C5G A15C A42C, the yeast fitness worked out at 0.584.
Take C5A G18A C30U G48C G68C: the yeast fitness is 0.54.
For C5A G12A C60G, the yeast fitness was not above 0.5.
C5A C31G A37G U59A A70C: the yeast fitness is not above 0.5.
On to C5A U13C U19C C33G, for which the yeast fitness was not above 0.5.
For C5A G12A C33G, the yeast fitness came to 0.646.
Turning to C5G A14C C29A C31G A36G U54A, the yeast fitness is not above 0.5.
In the case of C5A U19A G38C A57C C62U it was not above 0.5.
For C5G A14C C31G, the yeast fitness is not above 0.5.
The result for C5G A14G G44C C62U C66U A69C reads not above 0.5; that for C5A U35G G41A G56A C66U, not above 0.5.
On to C5A U7C U19A G38C A42G C49G C55A A57C, for which the yeast fitness is not above 0.5.
C5A C30U G68A: the yeast fitness was not above 0.5.
With C5A U32C, the yeast fitness was determined as 0.928.
In the case of C5A U32A it was 0.784; in that of C5A U16A C62U, not above 0.5; in that of C5G A14C A37G C62G, 0.561.
Turning to C5A G41A, the yeast fitness worked out at 0.873.
In the case of C5A G12A, the yeast fitness was determined as 0.788.
Turning to C5A U53A U59A A69U, the yeast fitness worked out at 0.712.
With C5G A14G C33A G56A C61A, the yeast fitness is 0.583.
Regarding C5A G17C A57C A70U, the yeast fitness was not above 0.5.
Consider C5A U8G U19C A37U G51A G52C U59C, for which the yeast fitness was not above 0.5.
Take C5A G12A U47A: the yeast fitness is not above 0.5.
For the variant C5A G25A U28C C31U A40C A42G A69C, the yeast fitness is not above 0.5.
C5A C46A G56C: the yeast fitness was not above 0.5.
For C5A G25A G58C C66U, the yeast fitness was not above 0.5.
The result for C5A U28G reads 0.609.
Consider C5A U32A A36C, for which the yeast fitness is not above 0.5.
With C5A G38C G51A G58A, the yeast fitness turned out to be 0.506.
With C5A G12A C24U C29U C30A, the yeast fitness is not above 0.5.
Regarding C5A G17C C46G C55U, the yeast fitness is not above 0.5.
Consider C5A G18C G50C C60G A70G, for which the yeast fitness was not above 0.5.
In the case of C5A G9C C27A C30U A65G it was not above 0.5; in that of C5A G51A C61G, not above 0.5.
In the case of C5A G17C G18C C60U, the yeast fitness was not above 0.5.
On to C5G A14U G38A A40U G50C C60G A70G, for which the yeast fitness was not above 0.5.
The result for C5A U16C A42U reads 0.672; that for C5A G10C U19C C24G, not above 0.5.
For C5A C30U U35A A42G C61U G63A, the yeast fitness was 0.538.
Turning to C5A C55U G63A G67C, the yeast fitness was not above 0.5.
As to C5A C46U C55U, the yeast fitness is 0.763.
In the case of C5A U8G A37U G51A G52C A57G U59C, the yeast fitness was 0.52.
